According to ChEMBL document CHEMBL4118259, “Synthesis of sulfadiazinyl acyl/aryl thiourea derivatives as calf intestinal alkaline phosphatase inhibitors, pharmacokinetic properties, lead optimization, Lineweaver-Burk plot evaluation and binding analysis” (Bioorg Med Chem, 2018):

Assays:
Conditions in all cases: Bos taurus
[1] = compound: O=C(NC(=S)Nc1ccc(S(=O)(=O)Nc2ncccn2)cc1)c1ccc(Cl)cc1; assay: Mixed-type inhibition of calf intestinal alkaline phosphatase assessed as substrate Vmax at 0.015 uM using varying levels of p-NPP as substrate measured every minute for 10 mins by Lineweaver-Burk plot analysis (reference value: 1.2 10^-5deltaA/s)
Summary of the method: (§1)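 Same CIALP buffer and enzyme system with inhibitor at 0.0, 0.015 and 0.3 µM and p-NPP at 10, 5, 2.5, 1.25 and 0.625 mM. Initial velocities were read every minute over the first 10 min after enzyme addition. Inhibition type came from Lineweaver-Burk plots of 1/V vs 1/[S]. Ki came from secondary plots of slope vs inhibitor concentration, Ki′ from intercept vs concentration.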

[2] = compound: O=C(NC(=S)Nc1ccc(S(=O)(=O)Nc2ncccn2)cc1)c1ccc(Cl)cc1; assay: Mixed-type inhibition of calf intestinal alkaline phosphatase assessed as substrate Vmax at 0.3 uM using varying levels of p-NPP as substrate measured every minute for 10 mins by Lineweaver-Burk plot analysis (reference value: 1.2 10^-5deltaA/s); summary of the method: as §1
[3] = compound: O=C(NC(=S)Nc1ccc(S(=O)(=O)Nc2ncccn2)cc1)c1ccc(Cl)cc1; assay: Mixed-type inhibition of calf intestinal alkaline phosphatase assessed as substrate Km at 0.015 uM using varying levels of p-NPP as substrate by Lineweaver-Burk plot analysis (reference value: 0.833 mM); summary of the method: as §1
[4] = compound: O=C(NC(=S)Nc1ccc(S(=O)(=O)Nc2ncccn2)cc1)c1ccc(Cl)cc1; assay: Mixed-type inhibition of calf intestinal alkaline phosphatase assessed as substrate Km at 0.3 uM using varying levels of p-NPP as substrate by Lineweaver-Burk plot analysis (reference value: 0.833 mM); summary of the method: as §1

B1: Intestinal-type alkaline phosphatase (Bos taurus), P19111 (protein)
chain: MQGACVLLLLGLHLQLSLGLVPVEEEDPAFWNRQAAQALDVAKKLQPIQTAAKNVILFLGDGMGVPTVTATRILKGQMNGKLGPETPLAMDQFPYVALSKTYNVDRQVPDSAGTATAYLCGVKGNYRTIGVSAAARYNQCKTTRGNEVTSVMNRAKKAGKSVGVVTTTRVQHASPAGAYAHTVNRNWYSDADLPADAQMNGCQDIAAQLVNNMDIDVILGGGRKYMFPVGTPDPEYPDDASVNGVRKRKQNLVQAWQAKHQGAQYVWNRTALLQAADDSSVTHLMGLFEPADMKYNVQQDHTKDPTLQEMTEVALRVVSRNPRGFYLFVEGGRIDHGHHDDKAYMALTEAGMFDNAIAKANELTSELDTLILVTADHSHVFSFGGYTLRGTSIFGLAPSKALDSKSYTSILYGNGPGYALGGGSRPDVNDSTSEDPSYQQQAAVPQASETHGGEDVAVFARGPQAHLVHGVEEETFVAHIMAFAGCVEPYTDCNLPAPTTATSIPDAAHLAASPPPLALLAGAMLLLLAPTLY
- Vmax (10'-6deltaA/s) [1]: 8
- Vmax (10'-5deltaA/s) [2]: 4.9
- Km [3]: 1330 µM
- Km [4]: 2000 µM
